Columns and labels:
Rattus norvegicus [1] = test: Adjuvant arthritic activity in rat uninjected leg on day 16 tested at 50 mg/kg perorally; format: functional; conditions: 384 h, route oral
Summary of the method: (§1)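 Rats received oral doses daily from the day of adjuvant injection for 17 days, skipping days 4, 5, 11 and 12. Leg volumes were compared with those of an arthritic vehicle-control group. Significance was judged by Student's t test.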

Rattus norvegicus [2] = test: Adjuvant arthritic activity in rat injected leg on day 16 tested at 50 mg/kg perorally; format: functional; conditions: 384 h, route oral; summary of the method: as §1
Rattus norvegicus [3] = test: Adjuvant arthritic activity in rat injected leg on day 3 tested at 50 mg/kg perorally; format: functional; conditions: 72 h, route oral; summary of the method: as §1
Mus musculus [4] = test: Cutaneous oxazolone induced contact sensitivity in mouse and percent stimulation in right hind paw was determined at a dose 25 mg/kg perorally; conditions: route oral
Rattus norvegicus [5] = test: Adjuvant arthritic activity in rat uninjected leg on day 16 tested at 50 mg/kg perorally.; format: functional; conditions: 384 h, route oral; summary of the method: as §1
Rattus norvegicus [6] = test: Adjuvant arthritic activity in rat injected leg on day 3 tested at 50 mg/kg perorally.; format: functional; conditions: 72 h, route oral; summary of the method: as §1
Rattus norvegicus [7] = test: Adjuvant arthritic activity in rat injected leg on day 16 tested at 50 mg/kg perorally.; format: functional; conditions: 384 h, route oral; summary of the method: as §1
Mus musculus [8] = test: Cutaneous oxazolone induced contact sensitivity in mouse and percent stimulation in right hind paw was determined at a dose 25 mg/kg perorally.; conditions: route oral
Rattus norvegicus [9] = test: Adjuvant arthritic activity in rat uninjected leg on day 16 tested at 20 mg/kg perorally.; format: functional; conditions: 384 h, route oral; summary of the method: as §1
Rattus norvegicus [10] = test: Adjuvant arthritic activity in rat injected leg on day 16 tested at 20 mg/kg perorally.; format: functional; conditions: 384 h, route oral; summary of the method: as §1
Mus musculus [11] = test: Cutaneous oxazolone induced contact sensitivity in mouse and percent stimulation in right hind paw was determined at a dose 20 mg/kg perorally; conditions: route oral

Compound `CSc1ccc(-c2nc3n(c2-c2ccncc2)CCS3)cc1` has an inhibition in vivo at 50 mg/kg (Rattus norvegicus [1]) of 16%, an inhibition in vivo at 50 mg/kg (Rattus norvegicus [2]) of 12% and an inhibition in vivo at 50 mg/kg (Rattus norvegicus [3]) of 16%. It also gave a Stimulation (Mus musculus [4]) of 19%.
`CSc1ccc(-c2c(-c3ccncc3)nc3n2CCS3)cc1` showed an inhibition in vivo at 50 mg/kg (Rattus norvegicus [5]) of -18%, an inhibition in vivo at 50 mg/kg (Rattus norvegicus [2]) of 8% and an inhibition in vivo at 50 mg/kg (Rattus norvegicus [3]) of 7%. It also gave a Stimulation (Mus musculus [4]) of 19%.
Compound `c1cc(-c2nc3n(c2-c2ccncc2)CCS3)ccn1` has an inhibition in vivo at 50 mg/kg (Rattus norvegicus [1]) of -3%, an inhibition in vivo at 50 mg/kg (Rattus norvegicus [6]) of -4% and an inhibition in vivo at 50 mg/kg (Rattus norvegicus [2]) of 7%.
`COc1ccc(-c2nc3n(c2-c2ccc(OC)cc2)CCS3)cc1` gave an inhibition in vivo at 50 mg/kg (Rattus norvegicus [5]) of 29%, an inhibition in vivo at 50 mg/kg (Rattus norvegicus [6]) of 25% and an inhibition in vivo at 50 mg/kg (Rattus norvegicus [7]) of 36%. For the same compound, the Stimulation (Mus musculus [8]) was 194%.
`c1ccc([C@H]2CN3CCSC3=N2)cc1` [LEVAMISOLE] gave an inhibition in vivo at 50 mg/kg (Rattus norvegicus [1]) of 1%, an inhibition in vivo at 50 mg/kg (Rattus norvegicus [2]) of -2% and an inhibition in vivo at 50 mg/kg (Rattus norvegicus [3]) of 0%. For the same compound, the Stimulation (Mus musculus [4]) was 230%.
`Fc1ccc(-c2c(-c3ccncc3)nc3n2CCS3)cc1` gave an inhibition in vivo at 50 mg/kg (Rattus norvegicus [1]) of -9%, an inhibition in vivo at 50 mg/kg (Rattus norvegicus [2]) of 4% and an inhibition in vivo at 50 mg/kg (Rattus norvegicus [3]) of -2%. The Stimulation (Mus musculus [4]) was 15%.
`COc1ccc(-c2c(-c3ccncc3)nc3n2CCS3)cc1` gave an inhibition in vivo at 50 mg/kg (Rattus norvegicus [5]) of -37%, an inhibition in vivo at 50 mg/kg (Rattus norvegicus [2]) of 1% and an inhibition in vivo at 50 mg/kg (Rattus norvegicus [3]) of 0%. The Stimulation (Mus musculus [4]) was 42%.
Compound `C[C@]12C=CC(=O)C=C1CC[C@@H]1[C@@H]2[C@@H](O)C[C@@]2(C)[C@H]1CC[C@]2(O)C(=O)CO` [PREDNISOLONE] has an inhibition in vivo at 20 mg/kg (Rattus norvegicus [9]) of 54%, an inhibition in vivo at 20 mg/kg (Rattus norvegicus [10]) of 42% and an inhibition in vivo at 50 mg/kg (Rattus norvegicus [3]) of 28%. The Stimulation (Mus musculus [11]) was -12%.
In the case of `Fc1ccc(-c2nc3n(c2-c2ccncc2)CCS3)cc1`, the inhibition in vivo at 50 mg/kg (Rattus norvegicus [5]) is reported as 44%, the inhibition in vivo at 50 mg/kg (Rattus norvegicus [7]) is reported as 38% and the inhibition in vivo at 50 mg/kg (Rattus norvegicus [3]) is reported as 27%. It also gave a Stimulation (Mus musculus [8]) of 69%.
Work on `COc1ccc(-c2nc3n(c2-c2ccncc2)CCS3)cc1` yielded an inhibition in vivo at 50 mg/kg (Rattus norvegicus [1]) of 21%, an inhibition in vivo at 50 mg/kg (Rattus norvegicus [2]) of 20% and an inhibition in vivo at 50 mg/kg (Rattus norvegicus [3]) of 15%. The Stimulation (Mus musculus [4]) was 59%.

Reference: ChEMBL document CHEMBL1122599, “Antiinflammatory activity of 5,6-diaryl-2,3-dihydroimidazo[2,1-b]thiazoles. Isomeric 4-pyridyl and 4-substituted phenyl derivatives” (1984)
